Data as given in PubChem BioAssay.
Activity calls are given as the source filed them. Rule as the data show it, unless noted: active = inhibition above about 30%; inactive = the rest.

Columns and labels:
[1] = Her2 expression decrease, cell viability multiplex – SKBR3 breast tumor cells, AlphaScreen, ATP viability, primary screen (AID 461;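 active = Her2 level under about 52% in both replicate screens, with viability over 70% of control, limit read from the data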;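 as to Her2 level: lower value means less Her2 protein in the cells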;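 as to viability: percent of carrier control wells set as 100% viability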); settings: SKBR3 Her2 protein level, 18-24 h, measured here: SKBR3 viability, ATP luminescence, at 10 µM
[2] = target: Receptor tyrosine-protein kinase erbB-2 (Homo sapiens) (UniProt P04626); assay: as above; settings: 18-24 h, at 10 µM, stronger effect = lower value
[3] = reduced viability of SK-BR-3 breast cancer cells – cell-based, 24 h, human, pilot screen (AID 572;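 active = viability at or below 10% of carrier control in both of two separate runs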;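 also: compound exposure lasted between 18 and 24 h rather than exactly 24 h; 100% = carrier-treated control wells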); settings: SK-BR-3 viability, CellTiter-Glo luminescence, at 10 µM, stronger effect = lower value
[4] = HUVEC growth inhibition – cell-based, human, primary screen (AID 575;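 active = viability at or below 30% in both replicate assays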;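 also: 100% = median of untreated cell wells with 0.1% DMSO on each plate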); settings: HUVEC proliferation, CellTiter-Glo luminescence, 72 h; at 10 µM; stronger effect = lower value
Outline: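 Timing: 72 h treatment at 37 °C; material: HUVEC primary cells; technique: CellTiter-Glo luminescence measuring cellular ATP; controls: vehicle and MePR control wells; measure: percent of median DMSO-control luminescence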

[5] = H69AR cell proliferation blockers – human, duplicate replicates, primary screen (AID 580;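 active = viability at or under a set limit in both replicates, limit being median viability minus 3 SD, cut at about 48% in these data, passing the limit was not always enough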;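 also: 100% = mean luminescence of untreated wells and 0% = no signal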); settings: H69AR lung tumor cells viability, ATP luminescence, 72 h; at 10 µM; stronger effect = lower value
[6] = MRP1 drug-resistance reversers in H69AR cells – cell-based, doxorubicin co-treatment, pilot screen (AID 601;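 active = viability loss from added drug above about 55%, and viability with drug at most 40%, in both replicates, limit read from the data, passing the limit was not always enough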); settings: CellTiter-Glo, 72 h, at 10 µM; for differential viability (reversal): stronger effect = higher value
[7] = yeast transport mutant growth inhibition pilot in 384-well plates, post-Golgi transport modulator project (AID 636; in the data active = inhibition above about 31%); settings: absorbance 615 nm, about 18 h, stronger effect = higher value
[8] = growth suppression of yeast trafficking mutant, preliminary HTS, modulators of trafficking downstream of Golgi apparatus project, 1536-format plate, OD 615 nm (AID 637); settings: yeast transport mutant growth, absorbance 615 nm, 18 h; stronger effect = higher value
[9] = H69AR cells + 2 uM doxorubicin, measured here: viability with 2 uM doxorubicin, stronger effect = lower value
[10] = H69AR cells, compound alone cytotoxicity

Chain of Receptor tyrosine-protein kinase erbB-2 (Homo sapiens) (P04626 whole entry, looked up): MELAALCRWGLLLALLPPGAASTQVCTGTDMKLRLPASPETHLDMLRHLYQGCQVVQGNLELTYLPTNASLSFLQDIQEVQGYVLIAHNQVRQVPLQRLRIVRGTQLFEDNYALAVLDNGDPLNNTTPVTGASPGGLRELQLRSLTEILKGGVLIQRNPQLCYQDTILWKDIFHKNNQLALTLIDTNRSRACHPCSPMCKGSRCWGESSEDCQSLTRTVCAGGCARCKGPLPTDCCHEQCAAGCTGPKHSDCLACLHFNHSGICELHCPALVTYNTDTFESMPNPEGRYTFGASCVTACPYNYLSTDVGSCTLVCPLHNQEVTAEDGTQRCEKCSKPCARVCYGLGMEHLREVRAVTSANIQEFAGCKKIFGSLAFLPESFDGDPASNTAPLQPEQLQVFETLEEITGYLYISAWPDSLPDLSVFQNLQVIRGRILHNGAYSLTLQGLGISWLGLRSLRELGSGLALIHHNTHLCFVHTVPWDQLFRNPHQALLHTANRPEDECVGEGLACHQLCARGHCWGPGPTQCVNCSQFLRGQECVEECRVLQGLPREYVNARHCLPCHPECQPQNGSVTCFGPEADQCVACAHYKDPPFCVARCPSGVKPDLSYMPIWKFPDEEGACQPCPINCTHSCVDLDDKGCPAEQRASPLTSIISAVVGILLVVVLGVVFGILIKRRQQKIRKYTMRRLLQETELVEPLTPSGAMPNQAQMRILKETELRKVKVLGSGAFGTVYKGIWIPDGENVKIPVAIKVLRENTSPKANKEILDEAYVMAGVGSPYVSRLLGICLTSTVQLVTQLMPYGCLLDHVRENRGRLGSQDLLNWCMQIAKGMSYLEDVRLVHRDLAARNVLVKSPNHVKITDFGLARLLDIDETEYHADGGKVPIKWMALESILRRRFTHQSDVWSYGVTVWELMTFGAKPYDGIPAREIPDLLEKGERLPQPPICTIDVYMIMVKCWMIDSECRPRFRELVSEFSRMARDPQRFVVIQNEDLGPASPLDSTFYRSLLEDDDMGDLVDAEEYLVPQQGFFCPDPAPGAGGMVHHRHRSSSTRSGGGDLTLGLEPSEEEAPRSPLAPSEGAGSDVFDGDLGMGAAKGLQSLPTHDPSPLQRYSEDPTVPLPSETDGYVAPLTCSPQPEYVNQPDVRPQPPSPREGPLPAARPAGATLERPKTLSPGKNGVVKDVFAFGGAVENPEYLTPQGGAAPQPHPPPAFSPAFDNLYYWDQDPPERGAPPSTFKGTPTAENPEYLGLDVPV

| Structure (SMILES) | viability [1] | Her2 level [2] | viability [3] | viability [4] | viability [5] | differential viability (reversal) ([6]; H69AR cells + 2 uM doxorubicin) | viability [6, 9] | viability [6, 10] | inhibition [7] | inhibition [8] |
| --- | --- | --- | --- | --- | --- | --- | --- | --- | --- | --- |
| O=c1c2[nH]c3ccccc3c2ncn1CCCn1ccnc1 | 92% | 77.5% (inactive) | 92% (inactive) | 93.7% (inactive) | 96.8% (inactive) | 1.08% (inactive) | 95.7% | 96.8% | -3.77% (inactive) | -0.83% (inactive) |
| O=C(O)CCCC(=O)Nc1ccc(Br)cc1C(=O)O | 95.5% | 90% (inactive) | 95.5% (inactive) | 93.8% (inactive) | 96.8% (inactive) | 14.4% (inactive) | 82.4% | 96.8% | -0.53% (inactive) | -0.16% (inactive) |
| Cc1cccc(C2c3c(n(C)c(=O)n(C)c3=O)N=C3c4ccccc4C(=O)C32)c1 (stereo not given) | 101% | 82.5% (inactive) | 101% (inactive) | 43.8% (inactive) | 24.3% (active) | -9.63% (inactive) | 34% | 24.3% | -7.47% (inactive) | 0.32% (inactive) |
| COc1ccc(NC(=O)c2cc(C)on2)cc1OC | 110% | 93% (inactive) | 110% (inactive) | 104% (inactive) | 96.7% (inactive) | 8.07% (inactive) | 88.6% | 96.7% | -5.87% (inactive) | 3.28% (inactive) |
| CCCCn1c(NCCC)nc2c1c(=O)[nH]c(=O)n2C | 96% | 80% (inactive) | 96% (inactive) | 113% (inactive) | 93.7% (inactive) | 12.8% (inactive) | 81% | 93.7% | -3.51% (inactive) | -0.66% (inactive) |
| Cc1csc(NC(=O)c2ccco2)n1 | 102% | 83.5% (inactive) | 102% (inactive) | 82.9% (inactive) | 83.3% (inactive) | 1.88% (inactive) | 81.4% | 83.3% | -3.46% (inactive) | -5.5% (inactive) |
| CCN1CCN(c2nc3c(C)cccn3c(=O)c2/C=C(\C#N)S(=O)(=O)c2ccccc2)CC1 | 93% | 76.5% (inactive) | 93% (inactive) | 89.6% (inactive) | 75.1% (inactive) | -7.74% (inactive) | 82.8% | 75.1% | -2.76% (inactive) | -0.18% (inactive) |
| O=C(NCCCCNC(=O)c1c(F)c(F)c(F)c(F)c1F)c1c(F)c(F)c(F)c(F)c1F | 98.5% | 76.5% (inactive) | 98.5% (inactive) | 97.2% (inactive) | 89.4% (inactive) | 10.4% (inactive) | 78.9% | 89.4% | -6.27% (inactive) | -3.17% (inactive) |
| COc1ccc(CN(Cc2nc3ccccc3c(=O)[nH]2)C(=O)NC2CCCCC2)cc1 | 95.5% | 71% (inactive) | 95.5% (inactive) | 91.4% (inactive) | 90.2% (inactive) | 0.78% (inactive) | 89.4% | 90.2% | -4.61% (inactive) | -0.5% (inactive) |
| CCOc1ccccc1NC(=O)CSc1c(C)n[nH]c1C | 90% | 88% (inactive) | 90% (inactive) | 109% (inactive) | 113% (inactive) | 19.8% (inactive) | 92.7% | 113% | -3.07% (inactive) | -3.71% (inactive) |
| NC(=O)c1c(-c2ccccc2)oc2ccc(O)cc12 | 121% | 88% (inactive) | 121% (inactive) | 96.2% (inactive) | 90.4% (inactive) | 13.4% (inactive) | 77% | 90.4% | 1.18% (inactive) | -9.82% (inactive) |
| COc1ccccc1NC(=O)CSc1nnc(CC(=O)Nc2ccccc2)n1C | 96% | 80.5% (inactive) | 96% (inactive) | 113% (inactive) | 91% (inactive) | -2.08% (inactive) | 93.1% | 91% | -2.99% (inactive) | -2% (inactive) |
| CCOC(=O)c1ccccc1NC(=O)CSc1nc2c(c(=O)n(C)c(=O)n2C)n1C | 100% | 92% (inactive) | 100% (inactive) | 101% (inactive) | 92.4% (inactive) | 6.47% (inactive) | 85.9% | 92.4% | -1.58% (inactive) | 0.16% (inactive) |
| CC1CCCCC1NC(=O)CCCc1nc2ccccc2c(=O)[nH]1 (stereo not given) | 80.5% | 93.5% (inactive) | 80.5% (inactive) | 105% (inactive) | 110% (inactive) | 13.7% (inactive) | 96.2% | 110% | 0.27% (inactive) | 2.46% (inactive) |
| c1c2c(cc3sc(N4CCCCC4)nc13)OCCO2 | 98% | 91.5% (inactive) | 98% (inactive) | 87% (inactive) | 75.4% (inactive) | 2.07% (inactive) | 73.3% | 75.4% | -4.93% (inactive) | 7.26% (inactive) |
